# ChEMBL document CHEMBL5376022, “Design, synthesis and biological evaluation of novel pyrimidine derivatives as bone anabolic agents promoting osteogenesis via the BMP2/SMAD1 signaling pathway” (RSC Med Chem, 2024)
# Active and inactive are the calls of the source. The calls are words filed in the database; no cut-off is given here.
# What was measured:
# Calvarial osteoblast [1] = experiment: Induction of osteogenesis in BALB/c mouse calvarial osteoblast cells using PNPP as substrate assessed as increase in ALP activity at 0.1 to 10 nM measured after 48 hrs by spectrophotometry; type: functional, cell-based; conditions: Calvaria, dose 0.1-10 nM
# Summary of the method: (§1)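 Neonatal BALB/c calvarial osteoblasts, 2 × 10³ cells per well, adhered 24 h, then exposed to compounds (1 pM to 1 μM range) in osteoblast differentiation medium for 48 h. Cells frozen overnight at −80 or −20 °C, thawed at 37 °C to expose ectoenzyme; p-nitrophenyl phosphate added and ALP activity read at 405 nm. Untreated cells as control.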
# Calvarial osteoblast [2] = experiment: Cytotoxicity in BALB/c mouse calvarial osteoblast cells at 0.001 to 1000 nM incubated for 48 hrs by MTT assay; type: toxicity, cell-based, Calvaria; conditions: 1 µM, dose 0.001-1000 nM
# Summary of the method: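 Primary calvarial osteoblasts from 1–2 day old BALB/c pups (collagenase/dispase digests, α-MEM with 10% FBS) seeded at 2 × 10³ per well. MTT added for 4 h at 37 °C, formazan dissolved in DMSO, absorbance read at 570 nm.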
# [3] = Induction of osteogenesis in BALB/c mouse MSC cells assessed as increase in mineral nodule formation at 0.1 nM treated for 21 days with compound refreshment for every 48 hrs by Alizarin red S staining based analysis relative to control; type: functional; conditions: time 21 day
# Summary of the method: (§2)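 Bone marrow cells were flushed from the long bones of 6–8-week-old BALB/c mice and seeded at 2 × 10⁶ per well. Medium: 10% FBS, 100 nM dexamethasone, 50 μg mL⁻¹ ascorbic acid and 10 mM β-glycerophosphate. Compound and medium were renewed every 48 h for 21 days. Cells were fixed in 4% paraformaldehyde and stained with Alizarin red (pH 4.2). Stain was eluted with 10% cetylpyridinium chloride for 1 h and read at 595 nm versus control.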
# Calvarial osteoblast [4] = experiment: Induction of cell proliferation of BALB/c mouse calvarial osteoblast cells at 0.1 nM incubated for 48 hrs by MTT assay relative to control; type: functional, Calvaria
# Summary of the method: (§3)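 Primary calvarial osteoblasts from 1–2-day-old neonatal BALB/c pups, released by dispase/collagenase digestion and grown in α-MEM with 10% FBS. Seeded at 2 × 10³ cells per well, treated after 24 h for 48 h in α-MEM with 5% FBS, 10 mM β-glycerophosphate and 50 μg mL⁻¹ ascorbic acid. MTT added for 4 h at 37 °C, formazan dissolved in DMSO, absorbance read at 570 nm versus untreated cells.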
# Calvarial osteoblast [5] = experiment: Induction of osteogenesis in BALB/c mouse calvarial osteoblast cells assessed as increase in type-1 col level at 1 to 100 pM incubated for 48 hrs by Western blot analysis; type: functional, cell-based; conditions: Calvaria, dose 1-100 pM
# Summary of the method: (§4)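 Calvarial osteoblasts seeded at 10⁶ per well, treated after 24 h at 1 pM and 100 pM for 48 h. Lysed with protease and phosphatase inhibitors, protein by BCA; 30 μg resolved by SDS-PAGE, PVDF transfer, 5% BSA block. Primary antibodies to BMP2, SMAD1, phospho-SMAD1, RUNX2, type I col (1:1000) overnight at 4 °C; β-actin loading control; HRP chemiluminescence and densitometry.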
# [6] = Induction of osteogenesis in BALB/c mouse MSC cells assessed as increase in mineral nodule formation at 0.001 nM treated for 21 days with compound refreshment for every 48 hrs by Alizarin red S staining based analysis relative to control; type: functional; conditions: time 21 day; summary of the method: as §2
# [7] = Stability in SGF assessed as compound remaining measured upto 6 hrs by RP-UHPLC analysis; type: ADME; conditions: simulated gastric fluid (SGF), read-out: Stability
# [8] = AUC (0 to infinity) in BALB/c mouse at 5 mg/kg, po measured for 0.83 to 24 hrs by LC-MS/MS analysis; type: ADME, organism-based; parameters: time upper 24 hrs, dose 5 mg/kg, time lower 0.83 hrs, route po; conditions: in vivo
# Calvarial osteoblast [9] = experiment: Induction of cell proliferation of BALB/c mouse calvarial osteoblast cells at 10 nM incubated for 48 hrs by MTT assay relative to control
# [10] = Stability in SIF assessed as compound remaining measured upto 6 hrs by RP-UHPLC analysis; type: ADME; conditions: simulated intestinal fluid (SIF), read-out: Stability
# Mus musculus [11] = experiment: Induction of osteogenesis in BALB/c mouse model of drill hole defect at femur mid-diaphysis assessed as increase in calcein binding at fracture site at 5 mg/kg, po for 12 days by confocal microscopy; type: functional, organism-based; conditions: time 12.0 day
# Summary of the method: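 Femur drill-hole model in female BALB/c mice, oral dosing 1–10 mg kg⁻¹ for 12 days from the day after injury. Calcein 20 mg kg⁻¹ in saline given i.p. 24 h before autopsy; undecalcified drill-hole region embedded in acrylic, 50 μm sections cut, and calcein intensity at the fracture site quantified.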
# Mus musculus [12] = experiment: Induction of osteogenesis in BALB/c mouse model of drill hole defect at femur mid-diaphysis assessed as increase in bone volume/tissue volume fraction at 5 to 10 mg/kg, po for 12 days by micro-CT analysis; type: functional, organism-based; conditions: dose 5-10 mg/kg, time 12.0 day
# Summary of the method: (§5)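 Female BALB/c mice, 8–9 weeks, given a drill-hole defect at femur mid-diaphysis under intraperitoneal ketamine (45 mg kg⁻¹)/xylazine (5 mg kg⁻¹); ten per group. Oral dosing at 1, 5 or 10 mg kg⁻¹ began the day after injury for 12 days; PTH 20 μg kg⁻¹ per day as reference. Defect region scanned by μCT for BV/TV, Tb.Th and Tb.N.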
# Calvarial osteoblast [13] = experiment: Induction of osteogenesis in BALB/c mouse calvarial osteoblast cells assessed as increase in BMP2 level at 1 to 100 pM incubated for 48 hrs by Western blot analysis; type: functional, cell-based; conditions: Calvaria, dose 1-100 pM; summary of the method: as §4
# Calvarial osteoblast [14] = experiment: Induction of osteogenesis in BALB/c mouse calvarial osteoblast cells assessed as increase in phosphorylated SMAD1 level at 1 to 100 pM incubated for 48 hrs by Western blot analysis; type: functional, cell-based; conditions: Calvaria, dose 1-100 pM; summary of the method: as §4
# Calvarial osteoblast [15] = experiment: Induction of osteogenesis in BALB/c mouse calvarial osteoblast cells using PNPP as substrate assessed as increase in ALP activity at 0.001 to 1000 nM measured after 48 hrs by spectrophotometry; type: functional, cell-based; conditions: Calvaria, dose 0.001-1000 nM; summary of the method: as §1
# [16] = Cmax in BALB/c mouse at 5 mg/kg, po measured for 0.83 to 24 hrs by LC-MS/MS analysis; type: ADME, organism-based; parameters: time 0.83-24 hrs, dose 5 mg/kg, route po; conditions: in vivo
# [17] = Clearance in BALB/c mouse at 5 mg/kg, po measured for 0.83 to 24 hrs by LC-MS/MS analysis; type: ADME, organism-based; conditions: in vivo, time 0.83-24 hrs
# Calvarial osteoblast [18] = experiment: Induction of osteogenesis in BALB/c mouse calvarial osteoblast cells assessed as increase in SMAD1 level at 1 to 100 pM incubated for 48 hrs by Western blot analysis; type: functional, cell-based; conditions: Calvaria, dose 1-100 pM; summary of the method: as §4
# [19] = Volume of distribution in BALB/c mouse at 5 mg/kg, po measured for 0.83 to 24 hrs by LC-MS/MS analysis; type: ADME, organism-based; conditions: in vivo, time 0.83-24 hrs
# Calvarial osteoblast [20] = experiment: Induction of osteogenesis in BALB/c mouse calvarial osteoblast cells assessed as increase in RUNX mRNA level at 1 to 100 pM by qPCR analysis; type: functional, cell-based; conditions: Calvaria, dose 1-100 pM
# Summary of the method: (§6)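 BALB/c calvarial osteoblasts treated at 1 pM and 100 pM; RNA isolated, cDNA synthesized and RUNX2 and type 1 col transcripts measured by PCR.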
# Mus musculus [21] = experiment: Induction of osteogenesis in BALB/c mouse model of drill hole defect at femur mid-diaphysis assessed as increase in RUNX2 mRNA level at 5 to 10 mg/kg, po for 12 days by qPCR analysis; type: functional, organism-based; conditions: dose 5-10 mg/kg, time 12.0 day
# Mus musculus [22] = experiment: Induction of osteogenesis in BALB/c mouse model of drill hole defect at femur mid-diaphysis assessed as increase in fracture healing at 1 to 10 mg/kg, po for 12 days by micro-CT analysis; type: functional, organism-based; conditions: dose 1-10 mg/kg, time 12.0 day; summary of the method: as §5
# Mus musculus [23] = experiment: Induction of osteogenesis in BALB/c mouse model of drill hole defect at femur mid-diaphysis assessed as increase in trabecular thickness at 5 to 10 mg/kg, po for 12 days by micro-CT analysis; type: functional, organism-based; conditions: dose 5-10 mg/kg, time 12.0 day; summary of the method: as §5
# Mus musculus [24] = experiment: Induction of osteogenesis in BALB/c mouse model of drill hole defect at femur mid-diaphysis assessed as increase in trabecular number at 5 mg/kg, po for 12 days by micro-CT analysis; type: functional, organism-based; conditions: time 12.0 day; summary of the method: as §5
# Mus musculus [25] = experiment: Induction of osteogenesis in BALB/c mouse model of drill hole defect at femur mid-diaphysis assessed as increase in type-1 col mRNA level at 5 to 10 mg/kg, po for 12 days by qPCR analysis; type: functional, organism-based; conditions: dose 5-10 mg/kg, time 12.0 day
# [26] = Stability in BALB/c mouse plasma assessed as compound remaining measured upto 6 hrs by RP-UHPLC analysis; type: ADME, cell-free; conditions: read-out: Stability
# Calvarial osteoblast [27] = experiment: Induction of osteogenesis in BALB/c mouse calvarial osteoblast cells assessed as increase in type-1 col mRNA level at 1 to 100 pM by qPCR analysis; type: functional, cell-based; conditions: Calvaria, dose 1-100 pM; summary of the method: as §6
# [28] = Half life in BALB/c mouse at 5 mg/kg, po measured for 0.83 to 24 hrs by LC-MS/MS analysis; type: ADME, organism-based; conditions: in vivo, time 0.83-24 hrs
# Calvarial osteoblast [29] = experiment: Induction of cell proliferation of BALB/c mouse calvarial osteoblast cells at 0.001 nM incubated for 48 hrs by MTT assay relative to control; type: functional, Calvaria; summary of the method: as §3
# [30] = MRT in BALB/c mouse at 5 mg/kg, po measured for 0.83 to 24 hrs by LC-MS/MS analysis; type: ADME, organism-based; conditions: in vivo, time 0.83-24 hrs
# Mus musculus [31] = experiment: Induction of osteogenesis in BALB/c mouse model of drill hole defect at femur mid-diaphysis assessed as increase in extracellular matrix deposition at 1 to 10 mg/kg, po for 12 days by H and E staining based analysis; type: functional, organism-based; conditions: dose 1-10 mg/kg, time 12.0 day
# Summary of the method: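 Drill-hole femur defect, female BALB/c mice, oral dosing 1–10 mg kg⁻¹ for 12 days. Injury-site tissue fixed 48 h in 4% paraformaldehyde, 48 h in 70% isopropanol, decalcified, paraffin-embedded; 5 μm transverse sections stained with H&E and imaged by bright-field microscopy.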
# Mus musculus [32] = experiment: Induction of osteogenesis in BALB/c mouse model of drill hole defect at femur mid-diaphysis assessed as increase in BMP2 mRNA level at 5 to 10 mg/kg, po for 12 days by qPCR analysis; type: functional, organism-based; conditions: dose 5-10 mg/kg, time 12.0 day
# [33] = Stability in SPF assessed as compound remaining measured upto 6 hrs by RP-UHPLC analysis; type: physicochemical; conditions: read-out: Stability
# Calvarial osteoblast [34] = experiment: Induction of osteogenesis in BALB/c mouse calvarial osteoblast cells assessed as increase in RUNX2 level at 1 to 100 pM incubated for 48 hrs by Western blot analysis; type: functional, cell-based; conditions: Calvaria, dose 1-100 pM; summary of the method: as §4
# [35] = Tmax in BALB/c mouse at 5 mg/kg, po measured for 0.83 to 24 hrs by LC-MS/MS analysis; type: ADME, organism-based; conditions: in vivo, time 0.83-24 hrs
# Mus musculus [36] = experiment: Induction of osteogenesis in BALB/c mouse model of drill hole defect at femur mid-diaphysis assessed as increase in callus formation at 1 to 10 mg/kg, po for 12 days by micro-CT analysis; type: functional, organism-based; conditions: dose 1-10 mg/kg, time 12.0 day; summary of the method: as §5
smiles,measurement,setting,value
COc1cc(OC)c(-c2cc(-c3ccc(Br)cc3)nc(N)n2)cc1OC,Activity,Calvarial osteoblast [1],Active
same,Activity,Calvarial osteoblast [2],Non-Toxic
same,Activity,[3],~23%
same,Activity,Calvarial osteoblast [4],~30%
COc1cc(OC)c(-c2nc(N)nc(-c3ccc(Cl)cc3)c2Cl)cc1OC,Activity,Calvarial osteoblast [1],Active
same,Activity,Calvarial osteoblast [2],Non-Toxic
same,Activity,[3],~26%
same,Activity,Calvarial osteoblast [4],~29%
CCCCCC(=O)Nc1nc(-c2ccc(Br)cc2)c(Br)c(-c2cc(OC)c(OC)cc2OC)n1,Activity,Calvarial osteoblast [5],Active
same,Activity,[6],~40%
same,remaining at 6 h,[7],> 50%
same,AUC,[8],6.18006 ng·h/mL
same,Activity,Calvarial osteoblast [9],~23%
same,remaining at 6 h,[10],> 50%
same,Activity,Mus musculus [11],Active
same,Activity,Mus musculus [12],Active
same,Activity,Calvarial osteoblast [13],Active
same,Activity,Calvarial osteoblast [14],Active
same,Activity,Calvarial osteoblast [15],Active
same,Cmax,[16],0.83 ng/mL
same,CL,[17],1964 mL/min/kg
same,Activity,Calvarial osteoblast [2],Non-Toxic
same,Activity,[3],~39%
same,Activity,Calvarial osteoblast [18],Active
same,Vd,[19],2113.99 L/kg
same,Activity,Calvarial osteoblast [20],Active
same,Activity,Mus musculus [21],Active
same,Activity,Mus musculus [22],Active
same,Activity,Mus musculus [23],Active
same,Activity,Mus musculus [24],Active
same,Activity,Mus musculus [25],Active
same,remaining at 6 h,[26],> 85%
same,Activity,Calvarial osteoblast [4],~31%
same,Activity,Calvarial osteoblast [27],Active
same,half-life,[28],12.4 h
same,Activity,Calvarial osteoblast [29],~32%
same,MRT,[30],18.1 h
same,Activity,Mus musculus [31],Active
same,Activity,Mus musculus [32],Active
same,remaining at 6 h,[33],> 85%
same,Activity,Calvarial osteoblast [34],Active
same,Tmax,[35],0.83 h
same,Activity,Mus musculus [36],Active
